Source: ChEMBL document CHEMBL4219243, “Characterization of Protease-Activated Receptor (PAR) ligands: Parmodulins are reversible allosteric inhibitors of PAR1-driven calcium mobilization in endothelial cells” (Bioorg Med Chem, 2018)
Activity calls are given as the source filed them. The rule behind the calls is not given here.

Columns and labels:
[1] = target: T1, Proteinase-activated receptor 1 (Homo sapiens, UniProt P25116); test: (§1) Antagonist activity at PAR1 in human EAhy926 cells assessed as inhibition of TFLLRN-NH2-induced intracellular calcium mobilization pretreated for 15 mins followed by TFLLRN-NH2 addition measured at 5 secs interval for 250 secs by Fluo-4/AM dye based fluorescence assay; type: functional, cell-based
T1 sequence (P25116 whole entry): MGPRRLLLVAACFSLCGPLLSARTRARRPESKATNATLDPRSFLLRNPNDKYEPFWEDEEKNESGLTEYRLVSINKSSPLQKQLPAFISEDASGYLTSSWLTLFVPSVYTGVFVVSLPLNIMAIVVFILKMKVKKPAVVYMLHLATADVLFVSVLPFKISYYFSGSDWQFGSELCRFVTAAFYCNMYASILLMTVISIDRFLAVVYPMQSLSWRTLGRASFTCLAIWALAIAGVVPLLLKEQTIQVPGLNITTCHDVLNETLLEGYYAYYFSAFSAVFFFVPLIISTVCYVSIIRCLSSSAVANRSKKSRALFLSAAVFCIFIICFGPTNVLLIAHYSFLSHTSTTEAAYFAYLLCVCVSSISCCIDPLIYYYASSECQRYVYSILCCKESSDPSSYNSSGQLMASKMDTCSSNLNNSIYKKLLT
How it was run: (§2)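 EA.hy926 cells were used at passage 2–11, seeded at 25,000/well and grown 40–48 h at 37 °C to >80% confluence. Cells were loaded with Fluo-4/AM (2 μM) in HBSS-HEPES containing 2.5 mM probenecid, pH 7.4, for 40–50 min, then washed twice. Antagonist in 10% DMSO vehicle was added for 15 min at 37 °C before agonist. Agonist was 5 μM TFLLRN-NH₂; ex 485/em 525 nm.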

[2] = target: T2, Proteinase-activated receptor 1 (Homo sapiens) (UniProt P25116); test: as §1; type: functional, cell-based; parameters: concentration or dose not given beside the values; how it was run: as §2
T2 sequence (whole entry): T1 sequence (P25116 whole entry)

[3] = target: Proteinase-activated receptor 2 (Homo sapiens) (UniProt P55085); test: Antagonist activity at PAR2 in human EAhy926 cells assessed as inhibition of SLIGKV-NH2-induced intracellular calcium mobilization at 10 uM pretreated for 15 mins followed by SLIGKV-NH2 addition measured at 5 secs interval for 250 secs by Fluo-4/AM dye based fluorescence assay; type: functional, cell-based
How it was run: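 EA.hy926 monolayers were Fluo-4/AM-loaded (2 μM, with 2.5 mM probenecid in HBSS-HEPES) and pretreated 15 min at 37 °C with 10 μM antagonist in 10% DMSO vehicle. They were then stimulated with 3.16 μM SLIGKV-NH₂. Fluorescence (485/525 nm) was read every 5 s. The peak rise over basal, divided by basal, was normalized to the vehicle well.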

[4] = target: T2, Proteinase-activated receptor 1 (Homo sapiens); test: Negative allosteric modulation of PAR1 in human EAhy926 cells assessed as inhibition of TFLLRN-NH2-induced intracellular calcium mobilization at 10 uM pretreated for 20 to 30 mins followed by compound washout and subsequent incubation for 10 mins prior to TFLLRN-NH2 addition measured at 5 secs interval for 250 secs by Fluo-4/AM dye based fluorescence assay; type: functional, cell-based
How it was run: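 EA.hy926 cells grown 40–48 h to confluence, loaded with Fluo-4/AM in HBSS-HEPES with 2.5 mM probenecid for 40–50 min at 37 °C, washed. Antagonist or vehicle (10% DMSO) added for 20–30 min, then washed twice with buffer, 10 min at 37 °C each. TFLLRN-NH2 (5 μM) added; emission 525 nm (ex 485) read against basal.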

[5] = target: Proteinase-activated receptor 2 (Homo sapiens) (UniProt P55085); type: functional, cell-based; conditions: 0.316 uM
[6] = target: T2, Proteinase-activated receptor 1 (Homo sapiens); conditions: 0.316 uM
[7] = target: T2, Proteinase-activated receptor 1 (Homo sapiens); type: functional, cell-based; conditions: 0.316 uM
[8] = target: T3, Proteinase-activated receptor 2 (Homo sapiens, UniProt P55085); test: Antagonist activity at PAR2 in human EAhy926 cells assessed as inhibition of SLIGKV-NH2-induced intracellular calcium mobilization pretreated for 15 mins followed by SLIGKV-NH2 addition measured at 5 secs interval for 250 secs by Fluo-4/AM dye based fluorescence assay; type: functional, cell-based
T3 sequence (P55085 whole entry): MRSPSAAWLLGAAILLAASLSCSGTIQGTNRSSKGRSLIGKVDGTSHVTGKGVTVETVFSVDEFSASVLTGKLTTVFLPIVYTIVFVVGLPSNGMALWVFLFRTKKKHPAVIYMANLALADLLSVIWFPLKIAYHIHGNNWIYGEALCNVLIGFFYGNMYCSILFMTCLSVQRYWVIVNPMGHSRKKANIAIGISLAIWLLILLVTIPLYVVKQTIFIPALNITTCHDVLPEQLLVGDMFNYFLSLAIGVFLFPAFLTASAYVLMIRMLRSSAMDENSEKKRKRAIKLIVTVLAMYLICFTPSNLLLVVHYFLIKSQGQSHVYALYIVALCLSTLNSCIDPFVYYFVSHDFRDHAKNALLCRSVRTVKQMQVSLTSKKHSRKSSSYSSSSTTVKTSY
How it was run: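 EA.hy926 monolayers (25,000 cells/well, 40–48 h) were loaded with 2 µM Fluo-4/AM for 40–50 min at 37 °C in HBSS-HEPES with 2.5 mM probenecid, pH 7.4. Antagonist in 10% DMSO vehicle was added for 15 min at 37 °C, then SLIGKV-NH2 (5 µM for curves, 3.16 µM for selectivity). Read at ex485/em525, 20 basal scans. Peak RFU/basal was normalised to a same-column vehicle well; curves from ≥3 repeats fitted by 4-parameter regression.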

[9] = target: T2, Proteinase-activated receptor 1 (Homo sapiens); test: Antagonist activity at PAR1 in human EAhy926 cells assessed as inhibition of TFLLRN-NH2-induced intracellular calcium mobilization at 10 uM pretreated for 15 mins followed by TFLLRN-NH2 addition measured at 5 secs interval for 250 secs by Fluo-4/AM dye based fluorescence assay; type: functional, cell-based

C#CCCC(=O)NCC[C@H](NC(=O)[C@H](Cc1ccc(F)c(F)c1)NC(=O)Nc1ccc2c(CN3CCCC3)nn(Cc3c(Cl)cccc3Cl)c2c1)C(=O)NCc1ccccc1
IC50 ([1]; read-out: pIC50 (converted)): 0.316 µM | inhibition [2]: 76%

CCCCNc1cccc(NC(=O)c2ccccc2Br)c1
inhibition [3]: inactive | IC50 ([1]; read-out: IC50): 0.97 µM | inhibition [4]: Active

CCCCC(=O)Nc1cccc(NC(=O)c2ccccc2Br)c1
inhibition [2]: 49%

CCOC(=O)N[C@@H]1CC[C@@H]2[C@@H](C1)C[C@H]1C(=O)O[C@H](C)[C@H]1[C@H]2/C=C/c1ccc(-c2cccc(F)c2)cn1
inhibition [5]: inactive | inhibition [6]: inactive

CCCC(=O)Nc1cccc(NC(=O)c2ccccc2N=[N+]=[N-])c1
IC50 ([1]; read-out: IC50): 94 µM | inhibition [2]: 77%

CC(C)CC(=O)Nc1cccc(NC(=O)c2ccccc2Br)c1
IC50 ([1]; read-out: IC50): 3.16 µM | inhibition [2]: 74% | inhibition [4]: Active

NCC[C@H](NC(=O)[C@H](Cc1ccc(F)c(F)c1)NC(=O)Nc1ccc2c(CN3CCCC3)nn(Cc3c(Cl)cccc3Cl)c2c1)C(=O)NCc1ccccc1
inhibition [7]: Active | IC50 ([1]; read-out: IC50): 0.02 µM | inhibition [5]: inactive

CCCC(=O)Nc1cccc(NC(=O)c2ccccc2Br)c1
inhibition [3]: inactive | IC50 ([1]; read-out: IC50): 0.85 µM | inhibition [4]: Active

C#CCCC(=O)Nc1cccc(NC(=O)c2ccccc2Br)c1
IC50 ([1]; read-out: IC50): 81 µM | IC50 ([1]; read-out: pIC50 (converted)): 100 µM | inhibition [2]: 79%

CC[C@H](C)[C@H](NC(=O)[C@H](CC1CCCCC1)NC(=O)c1ccno1)C(=O)NCc1ccccc1OC
IC50 [8]: 1.7 µM | inhibition [9]: inactive

Clc1ccc(Cn2c(Cc3ccccc3)nc3ccccc32)cc1
inhibition [9]: inactive

CCOc1cc2c(c(F)c1OCC)C(=N)N(CC(=O)c1cc(N3CCOCC3)c(OC)c(C(C)(C)C)c1)C2 [ATOPAXAR]
IC50 ([1]; read-out: IC50): 0.033 µM | inhibition [2]: 94% | inhibition [5]: inactive

CCC(=O)Nc1cccc(NC(=O)c2ccccc2Br)c1
IC50 ([1]; read-out: IC50): 3.3 to 3.31 µM | IC50 ([1]; read-out: pIC50 (converted)): 3.16 µM | inhibition [2]: 68%
